Test results as given in ChEMBL document CHEMBL4765233, “From Lead to Drug Candidate: Optimization of 3-(Phenylethynyl)-1H-pyrazolo[3,4-d]pyrimidin-4-amine Derivatives as Agents for the Treatment of Triple Negative Breast Cancer” (J Med Chem, 2016).
Active and inactive are the calls of the source. The rule behind the calls is not given here.

Legend:
[1] = Cmax in Sprague-Dawley rat at 10 mg/kg, po administered via gavage by LC-MS analysis; assay type: ADME, organism-based; design: route oral, dose 10 mg/kg; settings: in vivo
[2] = AUC (0 to infinity) in Sprague-Dawley rat at 10 mg/kg, po administered via gavage by LC-MS analysis; assay type: ADME, organism-based; design: time infinity, route oral, dose 10 mg/kg; settings: in vivo
PC-9 = experiment: Antiproliferative activity against human PC-9 cells assessed as reduction in cell viability incubated for 72 hrs by MTT assay; assay type: functional, cell-based; settings: PC-9, 72 h
In short: (§1)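 MTT viability assay. ATCC cell lines were grown in designated medium with 10% FBS at 37 °C, 5% CO2. Cells seeded at 1500−30000 per well and incubated 24 h, then exposed to compound (0−10 μg/mL) for 72 h. MTT added for 2−4 h. Formazan dissolved in DMSO (adherent) or acidified SDS overnight (suspension), absorbance read at 570 nm. Triplicates; IC50 calculated.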

[3] = target: Proto-oncogene tyrosine-protein kinase Src (Homo sapiens) (UniProt P12931); experiment: Inhibition of Src in human MDA-MB-231 cells assessed as inhibition of FAK phosphorylation at 0.1 to 0.3 uM incubated for 20 hrs by Western blot analysis; assay type: cell-based; settings: dose 0.1-0.3 µM
Chain of Proto-oncogene tyrosine-protein kinase Src (Homo sapiens) (P12931 2-536 limits assumed): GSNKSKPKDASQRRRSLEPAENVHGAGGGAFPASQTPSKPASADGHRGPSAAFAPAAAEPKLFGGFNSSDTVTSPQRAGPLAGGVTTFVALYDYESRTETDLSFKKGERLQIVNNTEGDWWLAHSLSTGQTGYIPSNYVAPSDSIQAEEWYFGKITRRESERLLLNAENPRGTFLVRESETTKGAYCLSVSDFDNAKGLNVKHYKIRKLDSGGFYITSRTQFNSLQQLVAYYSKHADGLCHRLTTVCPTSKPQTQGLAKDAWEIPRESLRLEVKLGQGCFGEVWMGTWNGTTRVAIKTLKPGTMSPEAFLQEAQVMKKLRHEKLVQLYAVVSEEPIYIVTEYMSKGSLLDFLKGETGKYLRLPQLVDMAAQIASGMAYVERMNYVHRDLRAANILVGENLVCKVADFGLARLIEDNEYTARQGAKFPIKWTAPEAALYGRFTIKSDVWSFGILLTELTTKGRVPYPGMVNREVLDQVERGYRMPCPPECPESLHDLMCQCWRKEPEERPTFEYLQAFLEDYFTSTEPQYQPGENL
In short: (§2)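 MDA-MB-231 cells treated with a series of concentrations for 20 h at 37 °C. Cells washed with ice-cold saline and lysed in RIPA buffer with protease cocktail. Lysates cleared at 12000 rpm for 10 min at 4 °C and protein quantified by Bradford. Equal protein separated by SDS-PAGE, transferred to PVDF and probed with antibodies.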

MIA PaCa-2 = experiment: Antiproliferative activity against human MIA PaCa-2 cells assessed as reduction in cell viability incubated for 72 hrs by MTT assay; assay type: functional, cell-based; settings: MIA PaCa-2, 72 h; in short: as §1
MDA-MB-231 [4] = experiment: Induction of apoptosis in human MDA-MB-231 cells assessed as live cells at 0.01 uM incubated for 24 hrs by annexin V-FITC and propidium iodide staining based flow cytometry analysis (reference value: 96.95 %); assay type: functional
[5] = Acute toxicity in Sprague-Dawley rat assessed as histopathological changes in spleen at 100 mg/kg, po administered as single dose measured after 24 hrs by H and E staining based light microscope analysis; assay type: organism-based; settings: in vivo
In short: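 Sprague-Dawley rats received a single oral dose of 100 mg/kg in sterile water with 25% (v/v) PEG400 plus 5% DMSO. Organs were examined by histology and immunohistochemistry for pathological changes. Behaviour and side effects were checked daily.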

Danio rerio = species: Danio rerio; experiment: Antiangiogenesis activity in EGFP-labelled zebrafish embryo assessed as reduction in formation of major cranial vessel at 1.25 to 5 uM incubated for overnight by fluorescence microscopic analysis; assay type: functional, organism-based; settings: dose 1.25-5 µM
In short: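 Transgenic FLK:EGFP zebrafish kept at 28 °C, pH 7.2−7.4, 14 h light/10 h dark. Embryos at 30 hpf incubated overnight with compound at 1.25, 2.5 or 5 μM beside a blank control. Fish anaesthetized, then vessels imaged by fluorescence microscopy.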

MDA-MB-231 [6] = experiment: Induction of apoptosis in human MDA-MB-231 cells assessed as live cells at 0.1 uM incubated for 24 hrs by annexin V-FITC and propidium iodide staining based flow cytometry analysis (reference value: 96.95 %); assay type: functional
MDA-MB-231 [7] = experiment: Induction of apoptosis in human MDA-MB-231 cells incubated for 24 hrs by annexin V-FITC and propidium iodide staining based flow cytometry analysis; assay type: functional, cell-based; settings: dose 0.01-0.1 µM
In short: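 MDA-MB-231 cells (2 × 10^5) plated in six-well plates, treated with vehicle or compound at various concentrations for 24 h at 37 °C. Harvested, washed with ice-cold PBS, stained with Annexin V-FITC/PI and analysed by flow cytometry.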

MDA-MB-231 [8] = experiment: Inhibition of Fra1 phosphorylation in human MDA-MB-231 cells at >0.03 uM incubated for 20 hrs by Western blot analysis; assay type: functional, cell-based; settings: dose microM >0.03, time 20.0 hrs; in short: as §2
NCI-H1437 = experiment: Antiproliferative activity against human NCI-H1437 cells assessed as reduction in cell viability incubated for 72 hrs by MTT assay; assay type: functional, cell-based; settings: NCI-H1437, 72 h; in short: as §1
[9] = target: High affinity nerve growth factor receptor (Homo sapiens, UniProt P04629); experiment: Inhibition of human recombinant TRKA (440 to end residues) using KKKSPGEYVNIEFG as substrate incubated for 40 mins in presence of [gamma33P-ATP] by radiometric scintillation counting analysis
Chain of High affinity nerve growth factor receptor (P04629 whole entry): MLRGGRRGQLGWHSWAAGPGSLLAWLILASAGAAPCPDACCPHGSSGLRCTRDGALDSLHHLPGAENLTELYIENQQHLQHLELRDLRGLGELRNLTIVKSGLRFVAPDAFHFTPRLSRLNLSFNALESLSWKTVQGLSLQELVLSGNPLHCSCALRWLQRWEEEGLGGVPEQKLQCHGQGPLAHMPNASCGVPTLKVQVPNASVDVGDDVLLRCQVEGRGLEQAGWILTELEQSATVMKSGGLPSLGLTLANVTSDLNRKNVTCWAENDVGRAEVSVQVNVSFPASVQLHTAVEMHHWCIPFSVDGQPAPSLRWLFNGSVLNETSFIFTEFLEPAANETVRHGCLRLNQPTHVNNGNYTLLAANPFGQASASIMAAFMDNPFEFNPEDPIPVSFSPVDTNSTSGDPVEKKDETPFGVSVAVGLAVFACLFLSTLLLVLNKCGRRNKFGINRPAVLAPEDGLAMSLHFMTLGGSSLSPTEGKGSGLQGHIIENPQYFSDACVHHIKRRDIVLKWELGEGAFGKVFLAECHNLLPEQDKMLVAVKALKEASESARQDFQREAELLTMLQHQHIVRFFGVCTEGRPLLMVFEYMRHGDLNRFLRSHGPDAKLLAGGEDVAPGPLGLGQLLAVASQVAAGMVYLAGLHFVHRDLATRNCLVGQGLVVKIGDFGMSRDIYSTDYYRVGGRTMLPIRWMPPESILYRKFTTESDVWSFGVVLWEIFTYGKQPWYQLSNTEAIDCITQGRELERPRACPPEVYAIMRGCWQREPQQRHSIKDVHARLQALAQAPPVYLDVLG
In short: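 Radiometric kinase assay run as an external profiling service, with ATP at the Km of each kinase. IC50 values are means of two independent experiments.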

## Cc1ccc(NC(=O)c2ccc(C)c(C(F)(F)F)c2)cc1C#Cc1nn([C@H]2CC[C@H](O)CC2)c2ncnc(N)c12
[1]
  Cmax: 143 ng/mL
[2]
  AUC(0-inf): 2950 ng·h/mL
PC-9
  IC50: 0.152 µM
[3]
  inhibition: Active
MIA PaCa-2
  IC50: < 0.6 µM
MDA-MB-231 [4]
  Activity: 91.3%
[5]
  Activity: Non-Toxic
Danio rerio
  Activity: inactive
MDA-MB-231 [6]
  Activity: 67.94%
MDA-MB-231 [7]
  Activity: Dose-dependent effect
MDA-MB-231 [8]
  inhibition: Active
NCI-H1437
  IC50: 2.34 µM
[9]
  IC50: > 10 µM
